The EC50 is the concentration at which the effect is half-maximal. Broadly, the IC50 is the concentration at which inhibition is half-maximal.

This is an account of results in ChEMBL document CHEMBL4364337, “The discovery and optimization of a series of 2-aminobenzoxazole derivatives as ChemR23 inhibitors” (Bioorg Med Chem, 2019).

In test [1] the target is T1, Chemerin-like receptor 1 (Homo sapiens, UniProt Q99788).
T1 sequence (Q99788 whole entry): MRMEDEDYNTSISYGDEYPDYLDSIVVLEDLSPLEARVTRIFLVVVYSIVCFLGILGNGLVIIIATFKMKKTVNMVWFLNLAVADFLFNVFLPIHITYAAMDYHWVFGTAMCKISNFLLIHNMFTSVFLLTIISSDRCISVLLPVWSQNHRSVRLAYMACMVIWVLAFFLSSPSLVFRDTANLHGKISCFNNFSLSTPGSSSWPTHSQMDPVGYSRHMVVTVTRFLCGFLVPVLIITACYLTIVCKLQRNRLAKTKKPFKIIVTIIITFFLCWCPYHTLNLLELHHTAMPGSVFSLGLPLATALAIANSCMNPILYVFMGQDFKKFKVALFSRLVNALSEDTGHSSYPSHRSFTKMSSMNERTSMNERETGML
Nature of the test: Agonist activity at chemR23 expressed in human CAL1 cells assessed as increase in intracellular calcium ion concentration. The format is functional, cell-based. (Calcium flux is commonly read through the fluorescence of an indicator in the cells.)

In test [2] the target is C-X-C chemokine receptor type 4 (Homo sapiens, UniProt P61073). Nature of the test: Inhibition of CXCR4 expressed in human CAL1 cells assessed as reduction in SDF1alpha-induced intracellular calcium ion concentration preincubated for 45 mins followed by SDF1alpha addition. The format is functional, cell-based. In outline:
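CAL-1 cells (1 × 10⁴/well) loaded with Calcium-3 in RPMI1640, 10 mM HEPES, amaranth 0.75 mg/mL final. Compounds at final 0–10 µM for 45 min at 37 °C, then human SDF-1α (final 5 × 10^-3 µM, in buffer with 1% BSA); intracellular Ca²⁺ read by kinetic fluorescence.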

Test [3] deals with T1, Chemerin-like receptor 1. Nature of the test: Inhibition of chemR23 in human CAL1 cells assessed as reduction in chemerin-induced intracellular calcium ion concentration preincubated for 45 mins followed by chemerin addition. The format is functional, cell-based. In outline:
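CAL-1 cells, native human ChemR23, 1 × 10⁴/well in RPMI 1640 with 10 mM HEPES, Calcium-3 dye, amaranth 0.75 mg/mL final. Compounds at final 0–10 µM for 45 min at 37 °C, then human chemerin (final 50 ng/mL, 1% BSA buffer); intracellular Ca²⁺ read by kinetic fluorescence; mean of four measurements.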

In test [4] the target is T2, Chemerin-like receptor 1 (Mus musculus, UniProt P97468).
T2 sequence (P97468 whole entry): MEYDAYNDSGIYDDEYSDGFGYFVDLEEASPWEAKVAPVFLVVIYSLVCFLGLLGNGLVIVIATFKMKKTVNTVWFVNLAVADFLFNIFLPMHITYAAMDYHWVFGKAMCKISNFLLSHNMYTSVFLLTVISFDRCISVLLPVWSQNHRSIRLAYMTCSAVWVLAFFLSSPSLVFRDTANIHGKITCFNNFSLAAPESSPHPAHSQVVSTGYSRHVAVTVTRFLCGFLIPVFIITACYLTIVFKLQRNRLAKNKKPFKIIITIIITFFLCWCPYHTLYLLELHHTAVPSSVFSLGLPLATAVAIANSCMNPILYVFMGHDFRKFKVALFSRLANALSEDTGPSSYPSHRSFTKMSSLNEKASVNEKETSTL
Nature of the test: Inhibition of chemR23 expressed in mouse BA/F3 cells assessed as reduction in chemerin-induced intracellular calcium ion concentration preincubated for 45 mins followed by chemerin addition. It is filed as functional, cell-based. The procedure, abridged:
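Ba/F3 cells stably expressing mouse ChemR23, 1 × 10⁴/well, loaded with Calcium-3 in RPMI1640, 10 mM HEPES, amaranth 0.75 mg/mL final. Compounds at final 0–10 µM for 45 min at 37 °C, then mouse chemerin (final 2 ng/mL, 1% BSA buffer); intracellular Ca²⁺ read by kinetic fluorescence.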

The target in test [5] is T3, Chemerin-like receptor 1 (Homo sapiens) (UniProt Q99788).
T3 sequence (whole entry): T1 sequence (Q99788 whole entry)
Nature of the test: Induction of chemR23 internalization in human CAL1 cells at 3 uM incubated for 30 mins at 4 degC by flow cytometric analysis. The format is cell-based. In outline: (§1)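 CAL-1 cells in RPMI1640 with 10 mM HEPES, 4.5 × 10⁵ cells per tube, exposed to compounds at 37 °C or 4 °C for 30 min; chemerin 50 ng/mL as reference ligand. Washed with PBS containing 2% FBS, stained with anti-ChemR23 antibody; surface ChemR23 measured by flow cytometry, single determination (N = 1).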
On the technique in general: Flow cytometry measures light scatter and fluorescence of single cells or particles in a stream.

Test [6] deals with T3, Chemerin-like receptor 1 (Homo sapiens). Briefly: Induction of chemR23 internalization in human CAL1 cells at 3 uM incubated for 30 mins at 37 degC by flow cytometric analysis. It is filed as cell-based. The procedure, abridged:
as §1

Test [7] shares this target. Nature of the test: Induction of chemR23 internalization in human CAL1 cells at 10 uM incubated for 30 mins at 37 degC by flow cytometric analysis. The format is cell-based. In outline:
as §1

The target is the same in test [8]. Briefly: Induction of chemR23 internalization in human CAL1 cells at 10 uM incubated for 30 mins at 4 degC by flow cytometric analysis. It is filed as cell-based. In outline: as §1

Active and inactive are the calls of the source. The calls are words filed in the database; no cut-off is given here.

C-X-C chemokine receptor type 4, sequence (P61073 whole entry): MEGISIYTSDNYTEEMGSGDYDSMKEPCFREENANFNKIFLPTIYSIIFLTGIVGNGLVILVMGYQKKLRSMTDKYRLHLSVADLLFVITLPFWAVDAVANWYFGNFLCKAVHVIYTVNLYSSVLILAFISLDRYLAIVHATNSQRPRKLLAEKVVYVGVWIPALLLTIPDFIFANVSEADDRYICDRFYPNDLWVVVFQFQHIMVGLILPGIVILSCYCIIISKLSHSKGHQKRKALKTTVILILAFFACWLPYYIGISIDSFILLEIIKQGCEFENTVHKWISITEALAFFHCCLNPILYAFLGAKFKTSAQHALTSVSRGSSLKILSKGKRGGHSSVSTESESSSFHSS

For the compound `CCCCN(c1nc2ccccc2o1)C(CC)c1ccc(-c2ccccc2-c2nnn[nH]2)cc1` (configuration not stated), at Chemerin-like receptor 1 [1], the EC50 was determined as 4.5 µM. Further, the results for the IC50 (in test [2]; on Chemerin-like receptor 1 [3]) were 8.8 µM and 0.94 µM, respectively.
On to `CCCCN(Cc1ccc(-c2ccccc2-c2nnn[nH]2)cc1)c1nc2cc(CC(=O)NC)ccc2o1`, for which the EC50 at Chemerin-like receptor 1 [1] was 3.9 µM. The IC50 was above 10 µM in test [2] and 1 µM at Chemerin-like receptor 1 [3].
Regarding `CCCCN(c1nc2cc(NC(=O)N(C)C)ccc2o1)[C@H](C)c1ccc(-c2ccccc2-c2nnn[nH]2)cc1`, the results for the half-maximal inhibitory concentration (IC50) (on Chemerin-like receptor 1 [4]; in test [2]; at Chemerin-like receptor 1 [3]) were 0.51 µM, above 10 µM and 0.032 µM, respectively.
Consider `CCCCN(c1nc2ccccc2o1)[C@@H](C)c1ccc(-c2ccccc2-c2nnn[nH]2)cc1`, for which, at Chemerin-like receptor 1 [1], the half-maximal effective concentration (EC50) was above 10 µM. The result in test [5] was inactive. For the same compound, the IC50 in test [2] was 9.9 µM; at Chemerin-like receptor 1 [3], 7.6 µM. Moreover, in test [6], the outcome was Active.
`CCCCN(c1nc2cc(N(C)C(N)=O)ccc2o1)[C@H](C)c1ccc(-c2ccccc2-c2nnn[nH]2)cc1`: the concentration for half-maximal inhibition (IC50) is above 10 µM on Chemerin-like receptor 1 [4] and above 30 µM on Chemerin-like receptor 1 [3].
Turning to `CCCCN(c1nc2cc(NC(C)=O)ccc2o1)[C@H](C)c1ccc(-c2ccccc2-c2nnn[nH]2)cc1`, the half-inhibitory concentration (IC50) at Chemerin-like receptor 1 [4] is 2.1 µM; in test [2] it was above 10 µM; at Chemerin-like receptor 1 [3] it was 0.44 µM. Moreover, at Chemerin-like receptor 1 [1], the 50% effective concentration (EC50) amounted to 1.5 µM.
For `c1cncc(CN(Cc2ccc(-c3ccccc3-c3nnn[nH]3)cc2)c2nc3ccccc3o2)c1`, on Chemerin-like receptor 1 [1], the EC50 was above 10 µM. Moreover, the half-maximal inhibitory concentration (IC50) (in test [2]; on Chemerin-like receptor 1 [3]) was above 10 µM in each case.
For `c1ccc(CN(Cc2ccc(-c3ccccc3-c3nnn[nH]3)cc2)c2nc3ccccc3o2)cc1`, at Chemerin-like receptor 1 [1], the half-maximal effective concentration (EC50) was above 10 µM. The results for the 50% inhibitory concentration (IC50) (in test [2]; at Chemerin-like receptor 1 [3]) were 9.6 µM and above 10 µM, respectively.
With `CCCCN(c1nc2ccccc2o1)C(C)c1ccc(-c2ccccc2-c2nnn[nH]2)cc1` (racemic), the concentration giving a half-maximal response (EC50) at Chemerin-like receptor 1 [1] was determined as 2.7 µM. Besides, the half-inhibitory concentration (IC50) in test [2] turned out to be 8.8 µM; on Chemerin-like receptor 1 [3], 0.25 µM.
The matching figures for `CCCCN(Cc1ccc(-c2ccccc2-c2nnn[nH]2)cc1)c1nc2cc(Cl)c(C)cc2o1`: above 10 µM, 5.5 µM and 3.3 µM.
Regarding `CCCCN(c1nc2cc(NC(N)=O)ccc2o1)[C@H](C)c1ccc(-c2ccccc2-c2nnn[nH]2)cc1`, the IC50 was 0.43 µM on Chemerin-like receptor 1 [4], above 10 µM in test [2] and 0.037 µM on Chemerin-like receptor 1 [3].
Take `CCCCN(Cc1ccc(-c2ccccc2-c2nnn[nH]2)cc1)c1nc2ccccc2o1`: the half-maximal effective concentration (EC50) at Chemerin-like receptor 1 [1] was found to be 5.2 µM. The outcome in test [7] was Active. Besides, the result in test [8] was inactive. The half-inhibitory concentration (IC50) came out at 9.7 µM in test [2] and 3.3 µM at Chemerin-like receptor 1 [3].
For `CCCCN(c1nc2ccccc2o1)[C@H](C)c1ccc(-c2ccccc2-c2nnn[nH]2)cc1`, the IC50 at Chemerin-like receptor 1 [4] was determined as 0.15 µM; in test [2], 8.7 µM; on Chemerin-like receptor 1 [3], 0.11 µM. Further, the EC50 on Chemerin-like receptor 1 [1] turned out to be 1.2 µM. Besides, in test [5], the outcome was inactive. Further, the outcome in test [6] was Active.
Consider `CCCCN(c1nc2cc(C(=O)NC)ccc2o1)[C@H](C)c1ccc(-c2ccccc2-c2nnn[nH]2)cc1`, for which the figures for the IC50 (at Chemerin-like receptor 1 [4]; in test [2]; at Chemerin-like receptor 1 [3]) were 0.15 µM, above 10 µM and 0.038 µM, respectively. In addition, at Chemerin-like receptor 1 [1], the concentration for a half-maximal effect (EC50) turned out to be 0.28 µM.
As for `c1ccc(-c2nnn[nH]2)c(-c2ccc(CN(CC3CCCC3)c3nc4ccccc4o3)cc2)c1`, the 50% effective concentration (EC50) on Chemerin-like receptor 1 [1] turned out to be 8.3 µM. For the same compound, the IC50 is 3.5 µM in test [2] and 2.2 µM at Chemerin-like receptor 1 [3].
For `c1ccc(CN(Cc2ccc(-c3ccccc3-c3nnn[nH]3)cc2)c2nc3ccccc3o2)nc1`, the EC50 at Chemerin-like receptor 1 [1] was above 10 µM. Also, the IC50 is above 10 µM in test [2] and 2.8 µM on Chemerin-like receptor 1 [3].
With `CCCCN(Cc1ccc(-c2ccccc2-c2nnn[nH]2)cc1)c1nc2cc(Cl)cc(C)c2o1`, the EC50 at Chemerin-like receptor 1 [1] was above 10 µM. The figures for the 50% inhibitory concentration (IC50) (in test [2]; on Chemerin-like receptor 1 [3]) were 3.9 µM and 2.5 µM, respectively.
For the compound `CCCCN(Cc1ccc(-c2ccccc2-c2nnn[nH]2)cc1)c1nc2cc(C(=O)OC)ccc2o1`, on Chemerin-like receptor 1 [1], the EC50 is above 10 µM. Besides, the IC50 in test [2] is above 10 µM; on Chemerin-like receptor 1 [3], 4.3 µM.
With `CCCCN(Cc1ccc(-c2ccccc2-c2nnn[nH]2)cc1)c1nc2cc(CC(=O)OC)ccc2o1`, the concentration giving a half-maximal response (EC50) at Chemerin-like receptor 1 [1] is above 10 µM. In addition, the concentration for half-maximal inhibition (IC50) in test [2] is above 10 µM; on Chemerin-like receptor 1 [3], 2.4 µM.
Turning to `CCCCN(c1nc2cc(CNC(=O)NC)ccc2o1)[C@H](C)c1ccc(-c2ccccc2-c2nnn[nH]2)cc1`, the IC50 at Chemerin-like receptor 1 [4] was 13 µM; in test [2], above 10 µM; on Chemerin-like receptor 1 [3] it was 0.048 µM. Further, the EC50 on Chemerin-like receptor 1 [1] came out at 1.3 µM.
On to `CCCCN(c1nc2cc(NC(=O)NC)ccc2o1)[C@H](C)c1ccc(-c2ccccc2-c2nnn[nH]2)cc1`, for which the 50% inhibitory concentration (IC50) is 0.94 µM on Chemerin-like receptor 1 [4], above 10 µM in test [2] and 0.034 µM on Chemerin-like receptor 1 [3].
Consider `CCCCN(Cc1ccc(-c2ccccc2-c2nnn[nH]2)cc1)c1nc2cc(Cl)cc(Cl)c2o1`, for which, on Chemerin-like receptor 1 [1], the concentration giving a half-maximal response (EC50) is above 10 µM. Moreover, the IC50 came out at 2.9 µM in test [2] and 1.2 µM at Chemerin-like receptor 1 [3].
The matching figures for `CCCCCN(Cc1ccc(-c2ccccc2-c2nnn[nH]2)cc1)c1nc2ccccc2o1`: 6.6 µM, 5.6 µM and 3.3 µM.
The matching figures for `CCCCN(c1nc2ccccc2o1)C(c1ccc(-c2ccccc2-c2nnn[nH]2)cc1)C1CC1` (configuration not stated): above 3 µM, above 3 µM and above 3 µM.
The matching figures for `COCCN(Cc1ccc(-c2ccccc2-c2nnn[nH]2)cc1)c1nc2ccccc2o1`: above 10 µM, above 10 µM and 3.4 µM.
Take `c1ccc(-c2nnn[nH]2)c(-c2ccc(CN(Cc3ccncc3)c3nc4ccccc4o3)cc2)c1`: the EC50 on Chemerin-like receptor 1 [1] is above 10 µM. The IC50 (in test [2]; on Chemerin-like receptor 1 [3]) was above 10 µM in each case.
Turning to `CCCCN(c1nc2ccccc2o1)C(C)(C)c1ccc(-c2ccccc2-c2nnn[nH]2)cc1`, the EC50 at Chemerin-like receptor 1 [1] is above 10 µM. Moreover, the results for the IC50 (in test [2]; on Chemerin-like receptor 1 [3]) were above 10 µM and 8.4 µM, respectively.
Regarding `CCCCN(c1nc2cc(CC(=O)NC)ccc2o1)[C@H](C)c1ccc(-c2ccccc2-c2nnn[nH]2)cc1`, the values for the IC50 (on Chemerin-like receptor 1 [4]; in test [2]; at Chemerin-like receptor 1 [3]) were above 10 µM, above 10 µM and 0.12 µM, respectively. The EC50 at Chemerin-like receptor 1 [1] is 2.3 µM.
`CCCCN(Cc1ccc(-c2ccccc2-c2nnn[nH]2)cc1)c1nc2cc(C)ccc2o1`: the 50% effective concentration (EC50) at Chemerin-like receptor 1 [1] was found to be 3.9 µM. Besides, the IC50 in test [2] was found to be 8.6 µM; at Chemerin-like receptor 1 [3], 2.5 µM.
